Reference: ChEMBL document CHEMBL1126893, “Synthesis and CLOGP correlation of imidooxy anticonvulsants” (J Med Chem, 1993)

Key:
Mus musculus [1] = assay: Anticonvulsant activity was measured by maximal electroshock test on mice at 4 hr at the dose of 100 mg/kg; number of animals protected/number of animals tested, 0/3; assay type: functional
Mus musculus [2] = assay: Anticonvulsant activity was measured by rotarod toxicity teston mice at 0.25 hr at the dose of 50 mg/kg; number of animals protected/number of animals tested, 0/4; assay type: functional
Mus musculus [3] = assay: Anticonvulsant activity was measured by maximal electroshock test on mice at 050 hr at the dose of 50 mg/kg; number of animals protected/number of animals tested, 0/4; assay type: functional
Mus musculus [4] = assay: Anticonvulsant activity was measured by rotarod toxicity test on mice at 4 hr at the dose of 300 mg/kg; number of animals protected/number of animals tested, 0/2; assay type: functional
Mus musculus [5] = assay: Anticonvulsant activity was measured by maximal electroshock test on mice at 1 hr at the dose of 50 mg/kg; number of animals protected/number of animals tested, 0/4; assay type: functional
Mus musculus [6] = assay: Anticonvulsant activity was measured by subcutaneous pentylenetetrazole test on mice at 4 hr at the dose of 100 mg/kg; number of animals protected/number of animals tested, 0/1; assay type: functional
Mus musculus [7] = assay: Anticonvulsant activity was measured by rotarod toxicity test on mice at 1 hr at the dose of 50 mg/kg; number of animals protected/number of animals tested, 0/4; assay type: functional
Mus musculus [8] = assay: Anticonvulsant activity was measured by rotarod toxicity test on mice at 30 min at the dose of 300 mg/kg; number of animals protected/number of animals tested, 4/4; assay type: functional
Mus musculus [9] = assay: Anticonvulsant activity was measured by rotarod toxicity test on mice at 30 min at the dose of 100 mg/kg; number of animals protected/number of animals tested, 0/8; assay type: functional
Mus musculus [10] = assay: Anticonvulsant activity was measured by maximal electroshock test on mice at 2 hr at the dose of 50 mg/kg; number of animals protected/number of animals tested, 1/4; assay type: functional
Mus musculus [11] = assay: Anticonvulsant activity was measured by subcutaneous pentylenetetrazole test on mice at 4 h at the dose of 300 mg/kg; number of animals protected/number of animals tested, 0/1; assay type: functional
Mus musculus [12] = assay: Anticonvulsant activity was measured by maximal electroshock test on mice at 30 min at the dose of 300 mg/kg; number of animals protected/number of animals tested, 1/1; assay type: functional
Mus musculus [13] = assay: Anticonvulsant activity was measured by subcutaneous pentylenetetrazole test on mice at 30 min at the dose of 100 mg/kg; number of animals protected/number of animals tested, 0/1; assay type: functional
Mus musculus [14] = assay: Anticonvulsant activity was measured by maximal electroshock test on mice at 4 hr at the dose of 300 mg/kg; number of animals protected/number of animals tested, 0/1; assay type: functional
Mus musculus [15] = assay: Anticonvulsant activity was measured by maximal electroshock test on mice at 30 min at the dose of 100 mg/kg; number of animals protected/number of animals tested, 0/3; assay type: functional
Mus musculus [16] = assay: Anticonvulsant activity was measured by rotarod toxicity test on mice at 4 hr at the dose of 100 mg/kg; number of animals protected/number of animals tested, 0/4; assay type: functional
Mus musculus [17] = assay: Anticonvulsant activity was measured by maximal electroshock test on mice at 0.25 hr at the dose of 50 mg/kg; number of animals protected/number of animals tested, 0/4; assay type: functional
Mus musculus [18] = assay: Anticonvulsant activity was measured by rotarod toxicity test on mice at 2 hr at the dose of 50 mg/kg; number of animals protected/number of animals tested, 0/4; assay type: functional
Mus musculus [19] = assay: Anticonvulsant activity was measured by rotarod toxicity test on mice at 4 hr at the dose of 50 mg/kg; number of animals protected/number of animals tested, 0/4; assay type: functional
Mus musculus [20] = assay: Anticonvulsant activity was measured by maximal electroshock test on mice at 4 hr at the dose of 50 mg/kg; number of animals protected/number of animals tested, 0/4; assay type: functional
Mus musculus [21] = assay: Anticonvulsant activity was measured by rotarod toxicity teston mice at 0.50 hr at the dose of 50 mg/kg; number of animals protected/number of animals tested, 0/4; assay type: functional
Mus musculus [22] = assay: Anticonvulsant activity was measured by subcutaneous pentylenetetrazole test on mice at 30 min at the dose of 300 mg/kg; number of animals protected/number of animals tested, 0/1; assay type: functional
Mus musculus [23] = assay: Anticonvulsant activity was measured by maximal electroshock test on mice at 050 hr at the dose of 50 mg/kg; number of animals protected/number of animals tested, 1/4; assay type: functional
Mus musculus [24] = assay: Anticonvulsant activity was measured by subcutaneous pentylenetetrazole test on mice at 30 min at the dose of 300 mg/kg; number of animals protected/number of animals tested, 1/1; assay type: functional
Mus musculus [25] = assay: Anticonvulsant activity was measured by maximal electroshock test on mice at 30 min at the dose of 100 mg/kg; number of animals protected/number of animals tested, 2/3; assay type: functional
Mus musculus [26] = assay: Anticonvulsant activity was measured by maximal electroshock test on mice at 1 hr at the dose of 50 mg/kg; number of animals protected/number of animals tested, 1/4; assay type: functional
Mus musculus [27] = assay: Anticonvulsant activity was measured by maximal electroshock test on mice at 2 hr at the dose of 50 mg/kg; number of animals protected/number of animals tested, 2/4; assay type: functional
Mus musculus [28] = assay: Anticonvulsant activity was measured by subcutaneous pentylenetetrazole test on mice at 0.25 hr at the dose of 100 mg/kg; number of animals protected/number of animals tested 2/2; assay type: functional
Mus musculus [29] = assay: Anticonvulsant activity was measured by rotarod toxicity test on mice at 30 min at the dose of 300 mg/kg; number of animals protected/number of animals tested 4/4; assay type: functional
Mus musculus [30] = assay: Anticonvulsant activity was measured by subcutaneous pentylenetetrazole test on mice at 1 hr at the dose of 100 mg/kg; number of animals protected/number of animals tested 0/2; assay type: functional
Mus musculus [31] = species on record: Mus musculus; assay: Protective index (TD50/ED50) value in MES test in mice; assay type: functional
Mus musculus [32] = assay: Anticonvulsant activity was measured by rotarod toxicity test on mice at 4 h at the dose of 300 mg/kg; number of animals protected/number of animals tested 0/2; assay type: functional
Mus musculus [33] = assay: Anticonvulsant activity was measured by maximal electroshock test on mice at 0.25 hr at the dose of 100 mg/kg; number of animals protected/number of animals tested 2/2; assay type: functional
Mus musculus [34] = species on record: Mus musculus; assay: Protective index (TD50/ED50) value in scMET test in mice; assay type: functional
Method in brief: (§1)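 Phase II quantification in mice after ip dosing. ED50 (scMet or MES) measured at the time of peak effect. TD50 (rotorod neurologic deficit) measured at the time of peak neurologic deficit. Medians and 95% confidence limits by the Litchfield-Wilcoxon method. Protective index = TD50/ED50. Time of peak effect determined in the MES or scMet test.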

Mus musculus [35] = assay: Anticonvulsant activity was measured by subcutaneous pentylenetetrazole test on mice at 4 hr at the dose of 300 mg/kg; number of animals protected/number of animals tested 0/1; assay type: functional
Mus musculus [36] = assay: Anticonvulsant activity was measured by subcutaneous pentylenetetrazole test on mice at 30 min at the dose of 300 mg/kg; number of animals protected/number of animals tested 1/1; assay type: functional
Mus musculus [37] = assay: Anticonvulsant activity was measured by maximal electroshock test on mice at 30 min at the dose of 300 mg/kg; number of animals protected/number of animals tested 1/1; assay type: functional
Mus musculus [38] = assay: Anticonvulsant activity was measured by rotarod toxicity test on mice at 1 hr at the dose of 100 mg/kg; number of animals protected/number of animals tested 0/4; assay type: functional
Mus musculus [39] = assay: Anticonvulsant activity was measured by maximal electroshock test on mice at 4 h at the dose of 300 mg/kg; number of animals protected/number of animals tested 0/1; assay type: functional
Mus musculus [40] = assay: Time of peak effect of toxicity of compound was measured by both MES and sc Met test in mice; assay type: functional; method in brief: as §1
Mus musculus [41] = assay: Anticonvulsant activity was measured by rotarod toxicity test on mice at 0.25 hr at the dose of 100 mg/kg; number of animals protected/number of animals tested 0/4; assay type: functional
Mus musculus [42] = assay: Time of peak effect of activity of compound was measured by both MES and sc Met test in mice; assay type: functional; method in brief: as §1
Mus musculus [43] = assay: Anticonvulsant activity was measured by subcutaneous maximal electroshock test on mice at 1 hr at the dose of 100 mg/kg; number of animals protected/number of animals tested 1/2; assay type: functional
Mus musculus [44] = assay: Effective dose was measured in mouse by maximal electroshock method by ip administration; assay type: functional; method in brief: as §1
Mus musculus [45] = assay: Effective dose was measured in mouse by maximal electroshock method by ip administration.; assay type: functional; method in brief: as §1
Mus musculus [46] = assay: Anticonvulsant activity was measured by rotarod toxicity test on mice at 30 min at the dose of 300 mg/kg; number of animals protected/number of animals tested 0/4; assay type: functional
Mus musculus [47] = assay: Anticonvulsant activity was measured by maximal electroshock test on mice at 0.25 hr at the dose of 100 mg/kg; number of animals protected/number of animals tested 0/2; assay type: functional
Mus musculus [48] = assay: Anticonvulsant activity was measured by rotarod toxicity teston mice at 0.25 hr at the dose of 100 mg/kg; number of animals protected/number of animals tested 0/2; assay type: functional
Mus musculus [49] = assay: Anticonvulsant activity was measured by rotarod toxicity test on mice at 1 hr at the dose of 100 mg/kg; number of animals protected/number of animals tested, 0/2; assay type: functional
Mus musculus [50] = assay: Effective dose was measured in mouse by subcutaneous pentylenetetrazole method by ip administration.; assay type: functional; method in brief: as §1
Rattus norvegicus = assay: Effective dose was measured in rat by maximal electroshock method by ip administration; assay type: functional
Mus musculus [51] = species on record: Mus musculus; assay: animal or person

O=C1CC2(CCCC2)C(=O)N1OCc1ccccc1Cl
1: Ratio (Mus musculus [10]) | Ratio (Mus musculus [12])
0: Ratio (Mus musculus [1]) | Ratio (Mus musculus [2]) | Ratio (Mus musculus [3]) | Ratio (Mus musculus [4]) | Ratio (Mus musculus [5]) | Ratio (Mus musculus [6]) | Ratio (Mus musculus [7]) | Ratio (Mus musculus [9]) | Ratio (Mus musculus [11]) | Ratio (Mus musculus [13]) | Ratio (Mus musculus [14]) | Ratio (Mus musculus [15]) | Ratio (Mus musculus [16]) | Ratio (Mus musculus [17]) | Ratio (Mus musculus [18]) | Ratio (Mus musculus [19]) | Ratio (Mus musculus [20]) | Ratio (Mus musculus [21]) | Ratio (Mus musculus [22])
4: Ratio (Mus musculus [8])

O=C1CC2(CCCC2)C(=O)N1OCc1ccccc1F
1: Ratio (Mus musculus [23]) | Ratio (Mus musculus [12]) | Ratio (Mus musculus [24]) | Ratio (Mus musculus [26])
4: Ratio (Mus musculus [8])
2: Ratio (Mus musculus [25]) | Ratio (Mus musculus [27])
0: Ratio (Mus musculus [1]) | Ratio (Mus musculus [2]) | Ratio (Mus musculus [4]) | Ratio (Mus musculus [6]) | Ratio (Mus musculus [7]) | Ratio (Mus musculus [9]) | Ratio (Mus musculus [11]) | Ratio (Mus musculus [13]) | Ratio (Mus musculus [14]) | Ratio (Mus musculus [16]) | Ratio (Mus musculus [17]) | Ratio (Mus musculus [18]) | Ratio (Mus musculus [19]) | Ratio (Mus musculus [20]) | Ratio (Mus musculus [21])

O=C1CC2(CCCC2)C(=O)N1OCc1ccccc1Br
2.3: PI (Mus musculus [31])
0: Ratio (Mus musculus [30]) | Ratio (Mus musculus [32]) | Ratio (Mus musculus [35]) | Ratio (Mus musculus [38]) | Ratio (Mus musculus [39]) | Ratio (Mus musculus [41])
1: Ratio (Mus musculus [36]) | Ratio (Mus musculus [37]) | Ratio (Mus musculus [43])
2: Ratio (Mus musculus [28]) | Ratio (Mus musculus [33])
4: Ratio (Mus musculus [29])
1.7: PI (Mus musculus [34])
0.25: TPE (Mus musculus [40]) | TPE (Mus musculus [42])

NC(=O)N1c2ccccc2C=Cc2ccccc21 [CARBAMAZEPINE]
0.25: TPE (Mus musculus [40]) | TPE (Mus musculus [42])
8.8 mg/kg: ED50 (Mus musculus [44])

O=C1CC2(CCCC2)C(=O)N1OCc1ccc(C(F)(F)F)cc1
0.25: TPE (Mus musculus [40])
0: Ratio (Mus musculus [32]) | Ratio (Mus musculus [46]) | Ratio (Mus musculus [35]) | Ratio (Mus musculus [47]) | Ratio (Mus musculus [48]) | Ratio (Mus musculus [39]) | Ratio (Mus musculus [49])
1: Ratio (Mus musculus [36]) | Ratio (Mus musculus [37])
2: TPE (Mus musculus [42])
300 mg/kg: ED50 (Mus musculus [45]) | ED50 (Mus musculus [50])
>1.7: PI (Mus musculus [31]) | PI (Mus musculus [34])

CCC1(C)CC(=O)NC1=O (centres undefined) [ETHOSUXIMIDE]
0.5: TPE (Mus musculus [40])
0.5 toxicity: TPE (Mus musculus [42])
> 1000 mg/kg: ED50 (Rattus norvegicus)

CCCC(CCC)C(=O)O [VALPROIC ACID]
149 mg/kg: ED50 (Mus musculus [51])
0.25: TPE (Mus musculus [40])
0.25 toxicity: TPE (Mus musculus [42])
